What was measured:
[1] = biological target: Protein-tyrosine kinase 2-beta (Homo sapiens) (UniProt Q14289); test: Inhibition of human recombinant PYK2 at 40 nM related to control ULK1
[2] = biological target: Phosphorylase b kinase gamma catalytic chain, skeletal muscle/heart isoform (Homo sapiens) (UniProt Q16816); test: Inhibition of human recombinant PHKg1 at 40 nM in presence of ATP by radiometric assay relative to control
[3] = biological target: Glycogen synthase kinase-3 alpha (Homo sapiens) (UniProt P49840); test: Inhibition of human recombinant GSK3A at 40 nM in presence of ATP by radiometric assay relative to control
[4] = biological target: Dual specificity tyrosine-phosphorylation-regulated kinase 1B (Homo sapiens) (UniProt Q9Y463); test: Inhibition of human recombinant DYRK1B at 40 nM in presence of ATP by radiometric assay relative to control
[5] = biological target: Serine/threonine-protein kinase PLK1 (Homo sapiens) (UniProt P53350); test: Inhibition of human recombinant PLK1 at 40 nM related to control ULK1
[6] = biological target: Platelet-derived growth factor receptor beta (Homo sapiens) (UniProt P09619); test: Inhibition of human recombinant PDGFRb at 40 nM in presence of ATP by radiometric assay relative to control
[7] = biological target: T1, Serine/threonine-protein kinase STK11 (Homo sapiens) (UniProt Q15831); test: Inhibition of human recombinant LKB1 at 15 nM related to control ULK1
T1 sequence (whole entry): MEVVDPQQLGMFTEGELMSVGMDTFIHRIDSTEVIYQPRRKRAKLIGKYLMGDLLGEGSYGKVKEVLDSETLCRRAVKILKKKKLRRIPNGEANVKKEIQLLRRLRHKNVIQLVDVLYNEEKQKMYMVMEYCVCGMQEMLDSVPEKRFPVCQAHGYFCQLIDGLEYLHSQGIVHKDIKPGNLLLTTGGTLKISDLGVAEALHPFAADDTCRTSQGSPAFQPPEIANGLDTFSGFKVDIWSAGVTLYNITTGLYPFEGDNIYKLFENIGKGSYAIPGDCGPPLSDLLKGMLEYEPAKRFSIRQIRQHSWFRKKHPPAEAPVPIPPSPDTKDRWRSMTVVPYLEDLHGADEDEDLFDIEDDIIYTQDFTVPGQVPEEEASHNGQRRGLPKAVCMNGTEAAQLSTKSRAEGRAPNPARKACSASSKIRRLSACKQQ

[8] = biological target: Death-associated protein kinase 2 (Homo sapiens) (UniProt Q9UIK4); test: Inhibition of human recombinant DAPK2 at 15 nM related to control ULK1
[9] = biological target: 5'-AMP-activated protein kinase catalytic subunit alpha-1 (Homo sapiens) (UniProt Q13131); test: Inhibition of human recombinant AMPKa1 at 15 nM related to control ULK1
Method in brief: (§1)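 Panel of 327 recombinant human kinases, each assayed in vitro by radiometric activity assay in duplicate at a single inhibitor concentration per compound, chosen with reference to its ULK1 inhibition. Activity remaining was expressed as percent of vehicle control, and percent inhibition was calculated as 100 minus percent activity remaining.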

[10] = biological target: Mitogen-activated protein kinase kinase kinase 9 (Homo sapiens) (UniProt P80192); test: Inhibition of human recombinant MLK1 at 15 nM related to control ULK1
[11] = biological target: STE20-like serine/threonine-protein kinase (Homo sapiens) (UniProt Q9H2G2); test: Inhibition of human recombinant SLK at 15 nM related to control ULK1
[12] = biological target: Mitogen-activated protein kinase kinase kinase kinase 4 (Homo sapiens) (UniProt O95819); test: Inhibition of human recombinant HGK at 15 nM related to control ULK1
[13] = biological target: T2, Dual specificity mitogen-activated protein kinase kinase 6 (Homo sapiens) (UniProt P52564); test: Inhibition of human recombinant MAP2K6 at 15 nM in presence of ATP by radiometric assay relative to control
T2 sequence (whole entry): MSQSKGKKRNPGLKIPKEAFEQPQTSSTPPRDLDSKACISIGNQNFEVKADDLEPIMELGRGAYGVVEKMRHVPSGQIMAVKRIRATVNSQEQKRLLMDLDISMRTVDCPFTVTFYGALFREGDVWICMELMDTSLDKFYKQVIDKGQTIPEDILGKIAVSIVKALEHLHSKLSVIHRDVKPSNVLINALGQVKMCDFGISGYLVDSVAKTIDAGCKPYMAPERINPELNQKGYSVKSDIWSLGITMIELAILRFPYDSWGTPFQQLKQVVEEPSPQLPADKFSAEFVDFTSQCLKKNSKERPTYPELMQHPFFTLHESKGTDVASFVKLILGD

[14] = biological target: Mast/stem cell growth factor receptor Kit (Homo sapiens) (UniProt P10721); test: Inhibition of human recombinant KIT at 15 nM related to control ULK1
[15] = biological target: Calcium/calmodulin-dependent protein kinase type II subunit beta (Homo sapiens) (UniProt Q13554); test: Inhibition of human recombinant CaMK2b at 15 nM related to control ULK1
[16] = biological target: 5'-AMP-activated protein kinase catalytic subunit alpha-2 (Homo sapiens) (UniProt P54646); test: Inhibition of human recombinant AMPKa2 at 15 nM related to control ULK1; method in brief: as §1
[17] = biological target: T3, MAP kinase-activated protein kinase 5 (Homo sapiens) (UniProt Q8IW41); test: Inhibition of human recombinant MAPKAPK5 at 15 nM related to control ULK1
T3 sequence (whole entry): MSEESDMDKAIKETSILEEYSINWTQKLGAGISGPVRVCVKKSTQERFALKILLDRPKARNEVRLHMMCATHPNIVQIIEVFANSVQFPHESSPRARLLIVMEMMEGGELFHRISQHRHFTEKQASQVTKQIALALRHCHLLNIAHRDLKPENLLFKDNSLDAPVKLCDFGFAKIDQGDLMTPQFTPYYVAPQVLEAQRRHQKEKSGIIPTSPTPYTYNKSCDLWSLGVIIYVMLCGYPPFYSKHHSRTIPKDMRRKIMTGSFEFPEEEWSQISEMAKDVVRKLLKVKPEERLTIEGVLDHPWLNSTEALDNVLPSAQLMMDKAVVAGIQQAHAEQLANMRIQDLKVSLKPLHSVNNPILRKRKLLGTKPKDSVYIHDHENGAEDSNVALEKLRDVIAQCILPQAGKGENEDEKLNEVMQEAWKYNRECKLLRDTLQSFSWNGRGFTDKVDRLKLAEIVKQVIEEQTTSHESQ

[18] = biological target: Ribosomal protein S6 kinase alpha-6 (Homo sapiens) (UniProt Q9UK32); test: Inhibition of human recombinant RSK4 at 500 nM related to control ULK1
[19] = biological target: Serine/threonine-protein kinase tousled-like 2 (Homo sapiens) (UniProt Q86UE8); test: Inhibition of human recombinant TLK2 at 500 nM in presence of ATP by radiometric assay relative to control
[20] = biological target: Ephrin type-A receptor 2 (Homo sapiens) (UniProt P29317); test: Inhibition of human recombinant EphA2 at 500 nM related to control ULK1
Sequence of Ephrin type-A receptor 2 (Homo sapiens) (P29317 whole entry): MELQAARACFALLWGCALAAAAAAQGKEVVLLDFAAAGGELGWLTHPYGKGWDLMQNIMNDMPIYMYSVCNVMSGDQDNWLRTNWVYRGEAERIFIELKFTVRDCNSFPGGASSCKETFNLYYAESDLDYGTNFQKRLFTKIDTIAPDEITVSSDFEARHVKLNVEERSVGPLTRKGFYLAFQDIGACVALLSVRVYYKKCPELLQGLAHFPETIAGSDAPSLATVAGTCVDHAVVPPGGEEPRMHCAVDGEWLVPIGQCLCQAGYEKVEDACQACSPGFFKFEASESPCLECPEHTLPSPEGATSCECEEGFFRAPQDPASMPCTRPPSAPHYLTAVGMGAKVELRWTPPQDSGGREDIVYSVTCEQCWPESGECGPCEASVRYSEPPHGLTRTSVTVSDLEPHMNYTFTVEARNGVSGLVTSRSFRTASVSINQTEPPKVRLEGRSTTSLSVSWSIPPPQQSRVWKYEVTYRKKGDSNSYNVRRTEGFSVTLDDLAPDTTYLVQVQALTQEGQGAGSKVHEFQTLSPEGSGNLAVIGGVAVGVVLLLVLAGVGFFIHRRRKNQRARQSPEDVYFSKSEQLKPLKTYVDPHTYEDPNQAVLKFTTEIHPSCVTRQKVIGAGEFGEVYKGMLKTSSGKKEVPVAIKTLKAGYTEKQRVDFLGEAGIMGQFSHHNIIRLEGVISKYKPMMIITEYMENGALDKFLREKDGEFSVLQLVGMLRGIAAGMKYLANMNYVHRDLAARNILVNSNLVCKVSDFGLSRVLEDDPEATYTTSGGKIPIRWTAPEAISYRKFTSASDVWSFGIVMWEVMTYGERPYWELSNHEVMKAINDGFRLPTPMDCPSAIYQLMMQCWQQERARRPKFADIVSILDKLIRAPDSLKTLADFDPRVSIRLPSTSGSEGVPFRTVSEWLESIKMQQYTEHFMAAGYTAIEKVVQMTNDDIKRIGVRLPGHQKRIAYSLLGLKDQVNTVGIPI

Sequence of STE20-like serine/threonine-protein kinase (Homo sapiens) (Q9H2G2 whole entry, looked up): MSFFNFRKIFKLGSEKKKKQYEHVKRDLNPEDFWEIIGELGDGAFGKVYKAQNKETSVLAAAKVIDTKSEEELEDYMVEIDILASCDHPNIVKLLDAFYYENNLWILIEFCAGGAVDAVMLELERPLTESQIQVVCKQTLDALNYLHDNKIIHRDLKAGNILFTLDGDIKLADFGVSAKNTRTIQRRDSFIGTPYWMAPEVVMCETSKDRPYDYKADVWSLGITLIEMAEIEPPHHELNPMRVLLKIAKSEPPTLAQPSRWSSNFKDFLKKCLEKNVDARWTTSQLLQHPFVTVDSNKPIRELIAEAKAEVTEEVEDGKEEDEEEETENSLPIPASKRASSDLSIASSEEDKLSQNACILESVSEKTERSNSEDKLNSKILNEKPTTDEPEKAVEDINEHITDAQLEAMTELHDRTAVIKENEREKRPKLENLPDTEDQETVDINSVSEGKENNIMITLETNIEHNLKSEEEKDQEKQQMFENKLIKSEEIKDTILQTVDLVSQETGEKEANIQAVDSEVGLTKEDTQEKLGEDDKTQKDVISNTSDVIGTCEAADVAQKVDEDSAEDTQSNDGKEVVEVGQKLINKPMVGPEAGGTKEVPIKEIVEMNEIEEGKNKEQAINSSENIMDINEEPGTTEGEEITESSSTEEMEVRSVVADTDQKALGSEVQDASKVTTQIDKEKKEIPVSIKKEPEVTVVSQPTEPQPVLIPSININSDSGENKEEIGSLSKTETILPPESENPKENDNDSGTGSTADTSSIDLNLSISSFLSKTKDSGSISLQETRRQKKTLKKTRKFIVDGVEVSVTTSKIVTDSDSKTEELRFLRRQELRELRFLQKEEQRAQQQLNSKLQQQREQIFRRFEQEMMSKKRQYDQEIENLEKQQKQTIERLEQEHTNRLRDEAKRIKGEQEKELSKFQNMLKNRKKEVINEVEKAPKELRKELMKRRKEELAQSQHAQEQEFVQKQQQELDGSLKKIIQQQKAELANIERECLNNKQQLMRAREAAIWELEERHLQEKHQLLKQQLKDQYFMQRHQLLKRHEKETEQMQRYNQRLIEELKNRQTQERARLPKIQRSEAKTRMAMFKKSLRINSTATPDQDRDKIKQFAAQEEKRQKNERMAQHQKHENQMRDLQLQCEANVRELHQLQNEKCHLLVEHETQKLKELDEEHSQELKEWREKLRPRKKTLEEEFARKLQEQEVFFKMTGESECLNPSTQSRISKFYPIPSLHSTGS
Sequence of Mitogen-activated protein kinase kinase kinase kinase 4 (Homo sapiens) (O95819 2-1239 limits assumed): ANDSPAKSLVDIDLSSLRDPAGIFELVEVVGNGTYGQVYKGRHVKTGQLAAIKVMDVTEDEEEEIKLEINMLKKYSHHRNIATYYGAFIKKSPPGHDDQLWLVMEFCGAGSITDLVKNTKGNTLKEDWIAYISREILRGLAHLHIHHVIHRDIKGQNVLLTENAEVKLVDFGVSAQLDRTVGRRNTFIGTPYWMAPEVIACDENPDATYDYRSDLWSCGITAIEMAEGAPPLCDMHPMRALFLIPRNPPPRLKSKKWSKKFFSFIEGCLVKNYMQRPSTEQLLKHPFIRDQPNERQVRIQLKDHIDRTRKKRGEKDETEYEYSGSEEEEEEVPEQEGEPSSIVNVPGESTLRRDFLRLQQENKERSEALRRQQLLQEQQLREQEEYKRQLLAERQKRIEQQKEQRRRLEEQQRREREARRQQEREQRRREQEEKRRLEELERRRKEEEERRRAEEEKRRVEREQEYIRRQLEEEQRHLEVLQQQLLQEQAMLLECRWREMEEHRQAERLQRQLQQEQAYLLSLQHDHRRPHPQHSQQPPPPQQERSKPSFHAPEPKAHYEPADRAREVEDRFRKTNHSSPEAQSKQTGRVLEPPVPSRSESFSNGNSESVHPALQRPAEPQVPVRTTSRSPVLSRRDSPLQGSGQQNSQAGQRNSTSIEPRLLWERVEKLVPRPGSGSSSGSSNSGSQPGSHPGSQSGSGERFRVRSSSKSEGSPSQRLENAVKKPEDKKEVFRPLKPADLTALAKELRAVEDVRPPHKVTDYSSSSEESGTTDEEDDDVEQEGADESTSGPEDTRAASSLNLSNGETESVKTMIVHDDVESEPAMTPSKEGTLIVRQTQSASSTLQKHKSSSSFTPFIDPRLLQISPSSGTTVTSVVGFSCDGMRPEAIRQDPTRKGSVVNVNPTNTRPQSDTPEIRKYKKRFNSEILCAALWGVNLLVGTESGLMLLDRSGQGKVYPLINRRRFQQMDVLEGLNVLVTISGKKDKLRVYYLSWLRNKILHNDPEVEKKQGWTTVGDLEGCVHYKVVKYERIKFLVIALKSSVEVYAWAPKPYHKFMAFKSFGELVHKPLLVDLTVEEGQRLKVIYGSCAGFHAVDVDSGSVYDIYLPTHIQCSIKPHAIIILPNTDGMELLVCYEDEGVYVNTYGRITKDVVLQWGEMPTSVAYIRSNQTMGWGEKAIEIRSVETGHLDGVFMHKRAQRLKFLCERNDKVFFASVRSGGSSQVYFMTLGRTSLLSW
Sequence of Calcium/calmodulin-dependent protein kinase type II subunit beta (Homo sapiens) (Q13554 whole entry): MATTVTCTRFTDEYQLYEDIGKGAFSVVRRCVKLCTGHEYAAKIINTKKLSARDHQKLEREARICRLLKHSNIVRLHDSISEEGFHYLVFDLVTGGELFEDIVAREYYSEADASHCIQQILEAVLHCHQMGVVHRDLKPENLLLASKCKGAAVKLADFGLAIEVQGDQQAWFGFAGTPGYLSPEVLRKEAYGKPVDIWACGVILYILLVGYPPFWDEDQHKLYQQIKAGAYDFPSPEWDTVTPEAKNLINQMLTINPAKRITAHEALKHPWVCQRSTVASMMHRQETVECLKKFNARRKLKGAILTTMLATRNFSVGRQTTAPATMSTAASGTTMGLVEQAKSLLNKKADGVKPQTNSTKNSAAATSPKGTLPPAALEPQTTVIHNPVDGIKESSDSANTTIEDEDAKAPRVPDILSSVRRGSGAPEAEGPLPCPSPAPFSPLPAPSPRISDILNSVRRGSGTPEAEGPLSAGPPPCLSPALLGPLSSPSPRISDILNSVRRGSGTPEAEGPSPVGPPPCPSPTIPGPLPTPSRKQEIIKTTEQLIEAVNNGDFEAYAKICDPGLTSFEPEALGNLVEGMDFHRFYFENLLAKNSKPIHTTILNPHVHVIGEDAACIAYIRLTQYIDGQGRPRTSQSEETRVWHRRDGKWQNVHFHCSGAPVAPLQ
Sequence of 5'-AMP-activated protein kinase catalytic subunit alpha-2 (Homo sapiens) (P54646 whole entry, looked up): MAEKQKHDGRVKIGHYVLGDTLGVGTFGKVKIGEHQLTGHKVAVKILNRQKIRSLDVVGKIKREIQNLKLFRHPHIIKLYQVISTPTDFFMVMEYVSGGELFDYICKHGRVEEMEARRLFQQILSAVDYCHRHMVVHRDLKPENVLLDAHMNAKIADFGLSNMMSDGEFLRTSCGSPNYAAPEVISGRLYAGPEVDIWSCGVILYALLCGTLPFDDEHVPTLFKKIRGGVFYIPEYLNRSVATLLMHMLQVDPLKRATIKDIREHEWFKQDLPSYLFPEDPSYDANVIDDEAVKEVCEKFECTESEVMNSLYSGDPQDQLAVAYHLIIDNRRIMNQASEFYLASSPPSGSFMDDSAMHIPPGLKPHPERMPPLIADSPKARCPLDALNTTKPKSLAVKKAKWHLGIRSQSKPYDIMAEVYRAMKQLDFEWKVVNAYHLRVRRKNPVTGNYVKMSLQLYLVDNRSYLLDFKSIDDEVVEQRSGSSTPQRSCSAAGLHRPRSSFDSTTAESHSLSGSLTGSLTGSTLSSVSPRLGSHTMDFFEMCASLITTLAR
Sequence of Phosphorylase b kinase gamma catalytic chain, skeletal muscle/heart isoform (Homo sapiens) (Q16816 whole entry, looked up, canonical isoform): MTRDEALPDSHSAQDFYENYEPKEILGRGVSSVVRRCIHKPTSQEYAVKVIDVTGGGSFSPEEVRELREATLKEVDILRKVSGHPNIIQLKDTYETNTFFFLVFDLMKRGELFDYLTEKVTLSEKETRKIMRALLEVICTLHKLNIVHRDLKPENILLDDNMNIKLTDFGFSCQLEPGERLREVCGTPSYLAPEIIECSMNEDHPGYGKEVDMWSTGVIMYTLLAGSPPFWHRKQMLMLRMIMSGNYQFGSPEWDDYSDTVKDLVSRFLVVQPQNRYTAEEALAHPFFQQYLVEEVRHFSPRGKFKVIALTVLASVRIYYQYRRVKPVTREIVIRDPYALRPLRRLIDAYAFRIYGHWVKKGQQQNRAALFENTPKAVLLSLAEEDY

## O=C(N[C@@H](C1CC1)C(F)(F)F)c1cc(-c2cnn3cc(-c4ccc(F)cc4)cnc23)cs1
[1]
  fold change (FC): 0.04
[2]
  inhibition: 12%
[3]
  inhibition: 0%
[4]
  inhibition: 31%
[5]
  fold change (FC): 0
[6]
  inhibition: 5%

## CC(C)[C@H](NC(=O)c1cc(-c2cnn3cc(-c4ccc(OCCN5CCCCC5)cc4)cnc23)cs1)C(F)(F)F
[7]
  fold change (FC): 0
[8]
  fold change (FC): 0.07
[9]
  fold change (FC): 0.66
[10]
  fold change (FC): 0
[11]
  fold change (FC): 0.25
[12]
  fold change (FC): 0
[13]
  inhibition: 5%
[14]
  fold change (FC): 0
[15]
  fold change (FC): 0.11
[16]
  fold change (FC): 0.94
[17]
  fold change (FC): 0

## CNC(=O)c1ccccc1Oc1nc(Nc2cc(OC)c(OC)c(OC)c2)ncc1Br
[18]
  fold change (FC): 0.45
[19]
  inhibition: 0%
[20]
  fold change (FC): 0.03

Reference: ChEMBL document CHEMBL5653631, “A Potent and Selective ULK1 Inhibitor Suppresses Autophagy and Sensitizes Cancer Cells to Nutrient Stress” (iScience, 2018)
